# Laboratory results as given in ChEMBL document CHEMBL1131301, “Tyrosine kinase inhibitors. 14. Structure-activity relationships for methylamino-substituted derivatives of 4-[(3-bromophenyl)amino]-6-(methylamino)-pyrido[3,4-d]pyrimidine (PD 158780), a potent and specific inhibitor of the tyrosine kinase activity of receptors for the EGF family of growth factors” (J Med Chem, 1998).
# Key:
# [1] = biological target: T1, Epidermal growth factor receptor (Homo sapiens, UniProt P00533); assay: Inhibit of phosphorylation of a tyrosine/glutamic acid copolymer by epidermal growth factor receptor prepared from human A431 carcinoma cell vesicles by immunoaffinity chromatography.
# [2] = biological target: T1, Epidermal growth factor receptor; assay: Inhibition of autophosphorylation of epidermal growth factor receptor in A431 cells in culture
# [3] = Aqueous solubility ([…] degree C); assay type: physicochemical; settings: for solubility: water, read-out: S; for S: buffer
# [4] = biological target: T1, Epidermal growth factor receptor; assay: Inhibition of EGF-dependent autophosphorylation of EGF-R in A431 cells
# [5] = biological target: Receptor tyrosine-protein kinase erbB-2 (Homo sapiens, UniProt P04626); assay: Inhibition of heregulin-dependent autophosphorylation of ErbB2 receptor in MDA-MB-453 cells; assay type: functional, cell-based
# SK-OV-3 [6] = assay: Difference in days for treated (T) and control (C) SKOV-3 tumor fragments to reach 750 mg in mice at 30 mg/kg ip dose, administration days 10-14,17-21,24-28; assay type: functional; settings: route intraperitoneal
# Mus musculus [7] = assay: Difference in days for treated (T) and control (C) EGFR tumor fragments to reach 750 mg in mice at 38 mg/kg ip dose, administration days 1-15; assay type: functional; settings: route intraperitoneal
# Mus musculus [8] = assay: Difference in days for treated (T) and control (C) EGFR tumor fragments to reach 750 mg in mice at 400 mg/kg peroral dose, administration days 1-15; assay type: functional; settings: route oral
# MCF7 [9] = assay: Difference in days for treated (T) and control (C) MCF-7 tumor fragments to reach 750 mg in mice at 25 mg/kg ip dose, administration days 1-15; assay type: functional; settings: route intraperitoneal
# MCF7 [10] = assay: Difference in days for treated (T) and control (C) MCF-7 tumor fragments to reach 750 mg in mice at 50 mg/kg ip dose, administration days 1-15; assay type: functional; settings: route intraperitoneal
# A-431 [11] = assay: Ratio of treated and control A431 median tumor mass*100% in mice at 100 mg/kg peroral dose, days 7-21 administration; assay type: functional; settings: route oral
# In short: (§1)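 Nude mice (NCr nu/nu, 18-22 g) were randomized and implanted sc with tumor fragments in the right axilla on day 0. Tumor lines were A431 epidermoid, NIH 3T3 fibroblasts transfected with human EGFR, and MCF-7 breast. Dosing was ip or oral, by average cage weight, with 6 mice/dose group. Vehicle was 6% dimethylacetamide/94% 50 mM sodium lactate pH 4.0 (suspension), or isethionate salt in water.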
# Mus musculus [12] = assay: Ratio of treated and control EGFR median tumor mass*100% in mice at 38 mg/kg ip dose, days 1-15 administration; assay type: functional; settings: route intraperitoneal; in short: as §1
# Mus musculus [13] = assay: Ratio of treated and control EGFR median tumor mass*100% in mice at 400 mg/kg peroral dose, days 1-15 administration; assay type: functional; settings: route oral; in short: as §1
# MCF7 [14] = assay: Ratio of treated and control MCF-7 median tumor mass*100% in mice at 25 mg/kg ip dose, days 1-15 administration; assay type: functional; settings: route intraperitoneal; in short: as §1
# MCF7 [15] = assay: Ratio of treated and control MCF-7 median tumor mass*100% in mice at 50 mg/kg ip dose, days 1-15 administration; assay type: functional; settings: route intraperitoneal; in short: as §1
# A-431 [16] = assay: Difference in days for treated (T) and control (C) A431 tumors to reach 750 mg in mice at 75 mg/kg ip dose, days 7-21 administration; assay type: functional; settings: route intraperitoneal; in short: as §1
# SK-OV-3 [17] = assay: Ratio of treated and control SKOV-3 median tumor mass*100% in mice at 30 mg/kg ip dose, days 10-14,17-21,24-28 administration; assay type: functional; settings: route intraperitoneal
# Mus musculus [18] = assay: Net reduction in EGFR tumor burden between the first and last treatments in mice at 400 mg/kg peroral dose, days 1-15 administration; assay type: functional; settings: route oral
# In short: (§2)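 NCr nu/nu nude mice (18-22 g) were randomized and implanted sc with A431 epidermoid, human-EGFR-transfected NIH 3T3 fibroblast, or MCF-7 breast tumor fragments in the right axilla on day 0. Dosing was ip or oral, by average cage weight, with 6 mice per dose group. Log net cell kill is the net reduction in tumor burden between the first and last treatments.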
# Mus musculus [19] = assay: Net reduction in EGFR tumor burden between the first and last treatments in mice at 38 mg/kg ip dose, days 1-15 administration; assay type: functional; settings: route intraperitoneal; in short: as §1
# MCF7 [20] = assay: Net reduction in MCF-7 tumor burden between the first and last treatments in mice at 25 mg/kg ip dose, days 1-15 administration; assay type: functional; settings: route intraperitoneal; in short: as §2
# A-431 [21] = assay: Difference in days for treated (T) and control (C) A431 tumor fragments to reach 750 mg in mice at 100 mg/kg peroral dose, administration days 7-21; assay type: functional; settings: route oral
# MCF7 [22] = assay: Weight change in MCF-7 tumor bearing mice at 25 mg/kg ip dose, days 1-15 administration; assay type: functional; settings: route intraperitoneal
# MCF7 [23] = assay: Weight change in MCF-7 tumor bearing mice at 50 mg/kg ip dose, days 1-15 administration; assay type: functional, organism-based; parameters: dose 50 mg/kg
# A-431 [24] = assay: Weight change in A431 tumor bearing mice at 100 mg/kg peroral dose, days 7-21 administration; assay type: functional; settings: route oral
# A-431 [25] = assay: Weight change in A431 tumor bearing mice at 75 mg/kg ip dose, days 7-21 administration; assay type: functional; settings: route intraperitoneal
# Mus musculus [26] = assay: Weight change of EGFR tumor bearing mice at 38 mg/kg ip dose, days 1-15 administration; assay type: functional; settings: route intraperitoneal
# Mus musculus [27] = assay: Weight change of EGFR tumor bearing mice at 400 mg/kg peroral dose, days 1-15 administration; assay type: functional
# SK-OV-3 [28] = assay: Weight change in SKOV-3 tumor bearing mice at 30 mg/kg ip dose, days 10-14,17-21,24-28 administration; assay type: functional; settings: route intraperitoneal
# A-431 [29] = assay: Ratio of treated and control A431 median tumor mass*100% in mice at 75 mg/kg dose
# T1 sequence (P00533 whole entry): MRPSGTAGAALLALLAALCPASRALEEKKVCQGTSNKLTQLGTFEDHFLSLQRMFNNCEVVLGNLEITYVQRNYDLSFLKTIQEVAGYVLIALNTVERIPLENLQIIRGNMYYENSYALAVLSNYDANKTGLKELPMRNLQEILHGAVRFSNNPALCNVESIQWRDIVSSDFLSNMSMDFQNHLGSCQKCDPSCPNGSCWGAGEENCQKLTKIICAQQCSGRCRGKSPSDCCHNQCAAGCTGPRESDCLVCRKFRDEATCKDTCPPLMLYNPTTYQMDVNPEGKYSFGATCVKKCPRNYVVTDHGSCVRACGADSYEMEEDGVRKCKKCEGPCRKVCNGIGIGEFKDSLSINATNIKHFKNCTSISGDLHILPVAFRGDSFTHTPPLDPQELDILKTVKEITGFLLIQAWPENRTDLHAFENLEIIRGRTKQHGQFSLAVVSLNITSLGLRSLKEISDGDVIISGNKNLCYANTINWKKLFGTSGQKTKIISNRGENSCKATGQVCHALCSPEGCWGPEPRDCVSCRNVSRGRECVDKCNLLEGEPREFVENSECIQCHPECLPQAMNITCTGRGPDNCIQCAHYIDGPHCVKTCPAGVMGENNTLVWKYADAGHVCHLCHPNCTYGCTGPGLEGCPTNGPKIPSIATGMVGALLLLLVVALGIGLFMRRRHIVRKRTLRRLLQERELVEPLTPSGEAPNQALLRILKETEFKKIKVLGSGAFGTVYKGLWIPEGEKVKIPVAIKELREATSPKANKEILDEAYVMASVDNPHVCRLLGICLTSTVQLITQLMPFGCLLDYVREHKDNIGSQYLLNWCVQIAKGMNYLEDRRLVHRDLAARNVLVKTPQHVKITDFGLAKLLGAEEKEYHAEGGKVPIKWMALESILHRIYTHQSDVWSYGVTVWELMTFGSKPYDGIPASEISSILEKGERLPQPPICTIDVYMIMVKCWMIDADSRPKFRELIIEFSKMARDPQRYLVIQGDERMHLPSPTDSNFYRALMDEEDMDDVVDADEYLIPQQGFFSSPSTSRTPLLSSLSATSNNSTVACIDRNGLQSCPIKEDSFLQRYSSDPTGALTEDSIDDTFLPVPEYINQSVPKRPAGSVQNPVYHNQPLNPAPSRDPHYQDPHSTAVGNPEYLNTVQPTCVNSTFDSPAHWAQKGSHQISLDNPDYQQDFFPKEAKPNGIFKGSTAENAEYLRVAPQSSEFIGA
# Sequence of Receptor tyrosine-protein kinase erbB-2 (P04626 whole entry, the tested form may be a part): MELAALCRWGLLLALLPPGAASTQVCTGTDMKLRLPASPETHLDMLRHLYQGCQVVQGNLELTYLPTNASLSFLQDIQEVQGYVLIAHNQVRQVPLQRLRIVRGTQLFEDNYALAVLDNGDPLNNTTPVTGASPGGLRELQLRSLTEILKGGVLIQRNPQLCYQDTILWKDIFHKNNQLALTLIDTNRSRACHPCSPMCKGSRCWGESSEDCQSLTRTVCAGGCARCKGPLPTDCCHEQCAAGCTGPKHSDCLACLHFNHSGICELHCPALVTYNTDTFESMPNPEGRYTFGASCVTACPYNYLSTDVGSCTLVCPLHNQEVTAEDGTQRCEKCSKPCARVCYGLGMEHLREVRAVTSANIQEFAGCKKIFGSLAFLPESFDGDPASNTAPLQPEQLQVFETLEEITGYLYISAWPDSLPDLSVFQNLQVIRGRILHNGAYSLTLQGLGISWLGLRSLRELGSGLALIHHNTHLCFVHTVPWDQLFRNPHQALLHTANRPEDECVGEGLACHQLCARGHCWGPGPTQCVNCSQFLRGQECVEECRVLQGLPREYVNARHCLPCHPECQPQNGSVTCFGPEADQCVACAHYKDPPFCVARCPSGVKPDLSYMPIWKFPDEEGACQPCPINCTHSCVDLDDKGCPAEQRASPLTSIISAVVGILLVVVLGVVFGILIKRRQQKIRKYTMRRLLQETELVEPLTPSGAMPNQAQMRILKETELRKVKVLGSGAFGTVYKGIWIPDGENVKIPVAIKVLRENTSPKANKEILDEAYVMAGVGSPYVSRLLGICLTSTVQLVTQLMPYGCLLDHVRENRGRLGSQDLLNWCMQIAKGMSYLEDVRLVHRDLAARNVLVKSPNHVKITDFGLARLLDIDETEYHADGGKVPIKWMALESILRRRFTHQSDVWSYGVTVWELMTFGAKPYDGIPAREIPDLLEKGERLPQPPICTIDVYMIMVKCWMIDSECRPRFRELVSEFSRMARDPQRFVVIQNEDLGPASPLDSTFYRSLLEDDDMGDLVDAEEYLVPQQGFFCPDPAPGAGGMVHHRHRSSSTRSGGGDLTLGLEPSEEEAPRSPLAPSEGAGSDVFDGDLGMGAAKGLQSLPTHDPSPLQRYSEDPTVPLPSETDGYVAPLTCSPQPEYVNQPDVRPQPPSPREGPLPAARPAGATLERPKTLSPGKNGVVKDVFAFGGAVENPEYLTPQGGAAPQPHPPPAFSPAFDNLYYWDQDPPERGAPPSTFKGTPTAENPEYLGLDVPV
compound,measurement,setting,value
CNc1cc2c(Nc3cccc(C(F)(F)F)c3)ncnc2cn1,IC50,[1],1.1 nM
CN1CCN(c2cc3c(Nc4cccc(Br)c4)ncnc3cn2)CC1,IC50,[2],102 nM
same,solubility,[3],2.5 mM
same,IC50,[1],6.4 nM
Cc1cccc(Nc2ncnc3cnc(NCCCN4CCOCC4)cc23)c1,S,[3],> 35 mM
same,IC50,[1],1.8 nM
CNc1cc2c(Nc3cccc(Br)c3)ncnc2cn1,IC50,[4],13 nM
same,solubility,[3],0.1 mM
same,IC50,[5],52 nM
same,T-C,SK-OV-3 [6],0.8 days
same,T-C,Mus musculus [7],3.7 days
same,T-C,Mus musculus [8],1.2 days
same,T-C,MCF7 [9],11.2 days
same,T-C,MCF7 [10],15.2 days
same,T/C,A-431 [11],38%
same,T/C,Mus musculus [12],38%
same,T/C,Mus musculus [13],67%
same,T/C,MCF7 [14],14%
same,T/C,MCF7 [15],27%
same,T-C,A-431 [16],8.4 days
same,T/C,SK-OV-3 [17],67%
same,Net cell kill,Mus musculus [18],-1.3 log10
same,log net cell kill,Mus musculus [19],-1
same,Net cell kill,MCF7 [20],-0.1 log10
same,T-C,A-431 [21],16 days
same,Weight change,MCF7 [22],-0.2 g
same,Weight change,MCF7 [23],Weight gain
same,Weight change,A-431 [24],-1.3 g
same,Weight change,A-431 [25],-0.8 g
same,Weight change,Mus musculus [26],-0.1 g
same,Weight change,Mus musculus [27],Weight gain
same,Weight change,SK-OV-3 [28],-1.6 g
same,T/C,A-431 [29],41%
Brc1cccc(Nc2ncnc3cnc(NCCc4ccccn4)cc23)c1,IC50,[2],8.1 nM
same,solubility,[3],17 mM
same,IC50,[1],1.2 nM
Cc1cccc(Nc2ncnc3cnc(N)cc23)c1,solubility,[3],0.4 mM
same,IC50,[1],3.1 nM
Brc1cccc(Nc2ncnc3cnc(NCCc4c[nH]cn4)cc23)c1,IC50,[2],6.3 nM
same,solubility,[3],15 mM
same,IC50,[1],0.78 nM
Cc1nc(Nc2cccc(Br)c2)c2cc(NCCN3CCOCC3)ncc2n1,IC50,[1],117 nM
Cc1cccc(Nc2ncnc3cnc(NCCN4CCOCC4)cc23)c1,S,[3],> 40 mM
CN(CC(=O)O)c1cc2c(Nc3cccc(Br)c3)ncnc2cn1,solubility,[3],44 mM
same,IC50,[1],0.44 nM
O=C(O)CNc1cc2c(Nc3cccc(Br)c3)ncnc2cn1,solubility,[3],5 mM
same,IC50,[1],0.28 nM
CNc1cc2c(Nc3cccc(Cl)c3)ncnc2cn1,IC50,[1],0.19 nM
Brc1cccc(Nc2ncnc3cnc(NCc4cccnc4)cc23)c1,IC50,[2],13 nM
same,solubility,[3],12 mM
same,IC50,[1],1.5 nM
CN(CC(O)CO)c1cc2c(Nc3cccc(Br)c3)ncnc2cn1 (stereo not drawn),solubility,[3],0.18 mM
same,IC50,[1],0.56 nM
Brc1cccc(Nc2ncnc3cnc(NCCCn4ccnc4)cc23)c1,IC50,[2],9.1 nM
same,solubility,[3],23 mM
same,IC50,[1],1.7 nM
CN(CCO)c1cc2c(Nc3cccc(Br)c3)ncnc2cn1,solubility,[3],0.11 mM
same,IC50,[1],0.22 nM
